Measurements as given in paper PMC10316739 (Drug Delivery, 2023).

What was measured:
luteinizing hormone (LH) = experiment: Pharmacodynamics: plasma LH; format: in vivo, female Sprague–Dawley rats; conditions: rats, triptorelin 9 μg/kg s.c., ELISA, n = 8
Procedure, shortened: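 Six-week-old female rats (200 g ± 20 g) with similar cycles were split randomly into two groups of eight. One group received subcutaneous drug solution (9 μg/kg). The other received the microneedle patch (9 μg/kg) on shaved back skin, finger-pressed 3 min before the base was removed. Orbital-plexus blood was taken into heparinised tubes at 0.5–48 h and plasma stored at −80 °C. LH was measured by ELISA kit.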

[1] = stated in introduction; ref Bethesda, [2012]; cited from earlier work
[2] = Pharmacokinetics of triptorelin in rats; format: in vivo, female Sprague–Dawley rats
Procedure, shortened: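 Female rats aged 6 weeks were randomised into two groups (n = 8). One group received a 9 μg/kg subcutaneous solution and the other a 9 μg/kg microneedle patch on shaved back skin, pressed 3 min. Heparinised orbital-plexus blood was sampled at 0.5, 1, 2, 4, 8, 24 and 48 h. Plasma was centrifuged, stored at −80 °C and assayed by LC–MS/MS. PK parameters were computed from concentration–time profiles.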

[3] = female, Sprague-Dawley, rat, plasma, sc, 9 ug/kg

SMILES: CC(C)C[C@H](NC(=O)[C@@H](Cc1c[nH]c2ccccc12)NC(=O)[C@H](Cc1ccc(O)cc1)NC(=O)[C@H](CO)NC(=O)[C@H](Cc1c[nH]c2ccccc12)NC(=O)[C@H](Cc1c[nH]cn1)NC(=O)[C@@H]1CCC(=O)N1)C(=O)N[C@@H](CCCNC(=N)N)C(=O)N1CCC[C@H]1C(=O)NCC(N)=O [triptorelin, Triptorelin acetate]
- plasma LH levels at 48 h (luteinizing hormone (LH)): returned to a normal physiological state
- enhanced activity compared with GnRH [1]: 100 fold
- AUC(0-t) [2, 3]: 8.65 ± 0.41 ng·h/mL
- Cmax [2, 3]: 10.5 ± 0.6 ng/mL
- Tmax [2, 3]: 0.5 h
- half-life [2, 3]: 2.11 ± 0.05 h
- triptorelin concentration in plasma at 24 h ([2]; rats, 9 μg/kg s.c., 24 h, LC–MS/MS): could not be detected
